ChEMBL document CHEMBL1141177, “The novel L- and D-amino acid derivatives of hydroxyurea and hydantoins: synthesis, X-ray crystal structure study, and cytostatic and antiviral activity evaluations” (J Med Chem, 2005)
pIC50: −log10 of the molar value. ≈ marks a conversion by molar mass, not a printed value.

Columns and labels:
MCF7 = assay: Inhibition of breast carcinoma cell line (MCF-7) growth; type: functional, cell-based; conditions: Homo sapiens
Procedure, shortened: (§1)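 Monolayers in DMEM with 10% FBS, 2 mM L-glutamine, penicillin/streptomycin, 37 °C, 5% CO2. Cells seeded on day 0, then compounds added in 5- and 10-fold dilutions (10^-8–10^-4 M) for 72 h. MTT read-out at 570 nm. Percent growth calculated relative to time-zero and untreated OD. Quadruplicates in three experiments; IC50 by linear interpolation, highest concentration reported as ">" when not reached.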

L1210 = assay: Inhibition of murine leukemia cells (L1210) growth; type: functional, cell-based; conditions: Mus musculus
WI-38 = assay: Inhibition of normal human fibroblast cell line (WI 38) growth; type: functional, cell-based; procedure, shortened: as §1
MIA PaCa-2 = assay: Inhibition of pancreatic carcinoma cell line (MiaPaCa-2) growth; type: functional, cell-based; conditions: Homo sapiens; procedure, shortened: as §1
HEp-2 = assay: Inhibition of laryngeal carcinoma cell line (Hep-2) growth; type: functional, cell-based; conditions: Homo sapiens; procedure, shortened: as §1
MOLT-4 = assay: Inhibition of human T-lymphocyte cell line (Molt4/C8) growth; type: functional, cell-based
SW-620 = assay: Inhibition of colon carcinoma cell line (SW 620) growth; type: functional, cell-based; conditions: Homo sapiens; procedure, shortened: as §1
HeLa = assay: Inhibition of cervical carcinoma cell line (HeLa) growth; type: functional, cell-based; conditions: Homo sapiens; procedure, shortened: as §1
HEL [1] = assay: Minimum cytotoxic concentration of compound that causes alteration of cell morphology in human embryonic lung cells; type: functional
Procedure, shortened: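 Human embryonic lung (HEL) cells were examined microscopically. MCC is the minimum concentration that causes a detectable alteration of cell morphology.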

[2] = Effective concentration required to reduce plaque formation by AD-169 strain of CMV virus in Human embryonic lung cells; type: functional, cell-based
Procedure, shortened: (§2)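 Plaque reduction assay in human embryonic lung (HEL) cell cultures, virus input 100 plaque forming units. Viruses: CMV strains AD-169 and Davis, VZV TK+ strain OKA and TK− strain 07/1. EC50 is the concentration that reduces virus plaque formation by 50%.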

[3] = Effective concentration required to reduce plaque formation by Davis strain of CMV virus in Human embryonic lung cells; type: functional, cell-based; procedure, shortened: as §2
HEL [4] = assay: Cytotoxic concentration to reduce the 50% cell growth of human embryonic lung cells; type: functional; conditions: Homo sapiens, HEL; read-out: CC50
Human alphaherpesvirus 3 [5] = assay: Effective concentration of compound required to reduce plaque formation by OKA strain of thymidine kinase positive VZ virus TK+ in human embryonic lung cells; type: functional, organism-based; conditions: Human alphaherpesvirus 3, lung
Human alphaherpesvirus 3 [6] = assay: Reduction of plaque formation by VZV07/1 strain of thymidine kinase(TK-) deficient VZ virus in human embryonic lung cells; type: functional, organism-based; conditions: Human alphaherpesvirus 3, lung

SMILES: O=C(NO)NC(C(=O)NC(c1ccccc1)c1ccccc1)c1ccccc1 (stereo unspecified)
- pIC50 (MCF7): 4.08
- pIC50 (L1210): 4.74
- pIC50 (WI-38): < 4.00
- pIC50 (MIA PaCa-2): 4.50
- pIC50 (HEp-2): 4.08
- pIC50 (MOLT-4): 4.41
- pIC50 (SW-620): 4.20
- pIC50 (HeLa): 4.38

SMILES: O=C1NC(c2ccccc2)C(=O)N1Cc1ccccc1 (stereo unspecified)
- pIC50 (MCF7): 5.48
- pIC50 (L1210): < 3.70
- MCC (HEL [1]): 100 µg/mL
- pIC50 (WI-38): 4.10
- pIC50 (MIA PaCa-2): 4.16
- EC50 [2]: 7.6 µg/mL (≈ 28.5 µM)
- pIC50 (HEp-2): 4.08
- pIC50 (MOLT-4): < 3.70
- EC50 [3]: 4 µg/mL (≈ 15 µM)
- CC50 (HEL [4]): 12.5 µg/mL (≈ 46.9 µM)
- pIC50 (SW-620): 4.01
- EC50 (Human alphaherpesvirus 3 [5]): 15 µg/mL (≈ 56.3 µM)
- EC50 (Human alphaherpesvirus 3 [6]): 11 µg/mL (≈ 41.3 µM)
- pIC50 (HeLa): < 4.00

SMILES: O=C1NC(c2ccccc2)C(=O)N1C1CCCC1 (stereo unspecified)
- pIC50 (MCF7): 4.66
- pIC50 (L1210): < 3.70
- MCC (HEL [1]): ≥ 20 µg/mL
- pIC50 (WI-38): < 4.00
- pIC50 (MIA PaCa-2): < 4.00
- EC50 [2]: > 20 µg/mL
- pIC50 (HEp-2): < 4.00
- pIC50 (MOLT-4): < 3.70
- EC50 [3]: > 4 µg/mL
- CC50 (HEL [4]): 27.4 µg/mL (≈ 112 µM)
- pIC50 (SW-620): < 4.00
- EC50 (Human alphaherpesvirus 3 [5]): > 4 µg/mL
- EC50 (Human alphaherpesvirus 3 [6]): 9 µg/mL (≈ 36.8 µM)
- pIC50 (HeLa): < 4.00

SMILES: CCC(C)C(NC(=O)n1nnc2ccccc21)C(=O)NC1CCCCC1 (stereo unspecified)
- pIC50 (MOLT-4): 4.01

SMILES: CC(C)C(NC(=O)NO)C(=O)NC1CCCC1 (stereo unspecified)
- pIC50 (MCF7): < 4.00
- pIC50 (L1210): < 3.70
- pIC50 (WI-38): < 4.00
- pIC50 (MIA PaCa-2): < 4.00
- pIC50 (HEp-2): 4.48
- pIC50 (MOLT-4): < 3.70
- pIC50 (SW-620): < 4.00
- pIC50 (HeLa): < 4.00

SMILES: CCC(C)C(NC(=O)n1nnc2ccccc21)C(=O)NCc1ccccc1 (stereo unspecified)
- pIC50 (MOLT-4): 4.02

SMILES: O=C(NO)NC(Cc1ccccc1)C(=O)NC(c1ccccc1)c1ccccc1 (stereo unspecified)
- pIC50 (MCF7): 4.36
- pIC50 (L1210): 4.74
- pIC50 (WI-38): 4.48
- pIC50 (MIA PaCa-2): 4.39
- pIC50 (HEp-2): 4.21
- pIC50 (MOLT-4): 4.68
- pIC50 (SW-620): 4.18
- pIC50 (HeLa): 4.40

SMILES: O=C(NO)NC(Cc1ccccc1)C(=O)NC1CCCC1 (stereo unspecified)
- pIC50 (MCF7): < 4.00
- pIC50 (L1210): 3.84
- pIC50 (WI-38): < 4.00
- pIC50 (MIA PaCa-2): < 4.00
- pIC50 (HEp-2): < 4.00
- pIC50 (MOLT-4): < 3.70
- pIC50 (SW-620): < 4.00
- pIC50 (HeLa): < 4.00

SMILES: O=C(C(NC(=O)n1nnc2ccccc21)c1ccccc1)N1CCCCC1 (stereo unspecified)
- pIC50 (MCF7): 4.17
- pIC50 (L1210): 4.09
- MCC (HEL [1]): 200 µg/mL
- pIC50 (WI-38): ≤ 4.00
- pIC50 (MIA PaCa-2): ≤ 4.00
- EC50 [2]: > 80 µg/mL
- pIC50 (HEp-2): < 4.00
- pIC50 (MOLT-4): 4.09
- EC50 [3]: > 80 µg/mL
- CC50 (HEL [4]): 188 µg/mL (≈ 517 µM)
- pIC50 (SW-620): < 4.00
- EC50 (Human alphaherpesvirus 3 [5]): > 80 µg/mL
- EC50 (Human alphaherpesvirus 3 [6]): > 80 µg/mL
- pIC50 (HeLa): < 4.00
